MrgX1 PAM = positive allosteric modulators of MrgX1, primary screen, HEK293 cells, Fluo-4 calcium flux. Mas-related G-protein coupled receptor member X1 (Homo sapiens), Q96LB2. FDSS; stronger effect = higher value. B-score at 10 µM. 310,000 compounds, 0.63% hits. AID 588675, 2011;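 active = plate-corrected calcium response at least 3 library SD above typical, normal starting fluorescence, not activating the receptor alone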;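 also: compound read alongside a low EC10 to EC30 dose of BAM8-22 agonist; peak minus trough fluorescence over baseline measured at the second addition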
Target sequence (Q96LB2 whole entry, looked up): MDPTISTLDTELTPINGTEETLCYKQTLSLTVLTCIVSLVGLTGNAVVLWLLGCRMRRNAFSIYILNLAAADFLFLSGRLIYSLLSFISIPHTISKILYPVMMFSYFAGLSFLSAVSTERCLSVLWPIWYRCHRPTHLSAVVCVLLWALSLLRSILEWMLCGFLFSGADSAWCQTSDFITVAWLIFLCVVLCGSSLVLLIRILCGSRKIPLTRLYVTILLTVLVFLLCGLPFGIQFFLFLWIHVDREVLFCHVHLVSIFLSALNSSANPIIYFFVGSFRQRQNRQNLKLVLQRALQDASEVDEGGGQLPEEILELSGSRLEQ
MrgX1 antagonist = antagonists of human MrgX1 receptor, primary screen, HEK293 cells, Fluo-4 calcium flux; B-score at 10 µM; AID 588676, 2011; Mas-related G-protein coupled receptor member X1 (Homo sapiens), Q96LB2; 310,000 compounds, 1.3% hits; BAM8-22 antagonism; stronger effect = lower value;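 active = calcium-response B-score plate-corrected more than 3 library SD below zero, starting fluorescence within 5 deviations, no agonist response on first addition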;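 also: peak minus trough fluorescence over baseline after final BAM8-22 challenge near maximal dose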
RGS4 pot = RGS4 potentiators or activators, primary screen, cell-based, HEK293 M3R inducible RGS4, calcium flux. carbachol calcium flux Fluo4; stronger effect = lower value. B-score at 10 µM. 310,000 compounds, 0.92% hits. AID 463111, 2010;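 active = B-score of the integrated calcium signal more than 4 SD below the library mean, with starting fluorescence not abnormally high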;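 also: negative B-score means reduced calcium response which marks RGS4 activation or potentiation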
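Detection: kinetic calcium fluorescence imaging with Fluo4-AM dye, 2 µM / Material: HEK293 cells with stable M3R and inducible RGS4 / Schedule: recording 10 s baseline at 1 Hz, 100 s post-agonist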
RGS4 inh = RGS4 inhibitors, primary screen, cell-based, HEK293 M3R inducible RGS4, calcium flux; Regulator of G-protein signaling 4 (Homo sapiens), P49798; Fluo-4 calcium flux; stronger effect = higher value; triggered by carbachol at its EC20; B-score at 10 µM; 310,000 compounds, 0.45% hits; AID 463165, 2010;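 active = B-score, a plate-corrected calcium signal, over three deviations above library mean, with baseline fluorescence within five deviations of library mean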;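 also: RGS4 expression induced by doxycycline in cells with stable M3 receptor; B-score is computed from the integrated fluorescence ratio over baseline after carbachol; higher B-score means a larger calcium signal and so more RGS4 inhibition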
Target sequence (P49798 whole entry, looked up): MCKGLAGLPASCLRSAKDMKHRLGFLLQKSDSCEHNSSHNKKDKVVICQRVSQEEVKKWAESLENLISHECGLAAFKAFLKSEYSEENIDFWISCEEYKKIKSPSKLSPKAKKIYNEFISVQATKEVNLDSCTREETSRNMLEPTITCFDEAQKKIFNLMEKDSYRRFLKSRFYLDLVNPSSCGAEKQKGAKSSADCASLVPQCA
MrgX1 ag = agonists of human MrgX1 receptor, primary screen, HEK293 cells, Fluo-4 calcium flux. Mas-related G-protein coupled receptor member X1 (Homo sapiens), Q96LB2. Fluo-4 calcium fluorescence, agonist mode; stronger effect = higher value. B-score at 10 µM. 310,000 compounds, 0.44% hits. AID 588627, 2011;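 active = calcium response B-score plate-corrected fluorescence ratio at least 3 library SD, with starting fluorescence B-score inside 5 SD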
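Test system: HEK293 cells stably expressing human MrgX1 receptor; Input: fifteen thousand cells per well; Dosing: compound delivered in addition one of three; Schedule: overnight seeding, then 1 h dark dye loading; Technique: Fluo-4 NW calcium fluorescence; Measure: B-scored fluorescence response ratio; Controls: positive and negative controls per plate.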
MrgX1 ant reconf = MrgX1 receptor antagonists, duplicate retest, confirmation, HEK293 cells, Fluo-4 calcium flux; shares compounds with MrgX1 antagonist; BAM8-22 calcium flux; stronger effect = lower value; remaining BAM8-22 calcium response % of control (stronger effect = lower value), % at 10 µM; 2,300 compounds, 19% hits; AID 602420, 2012;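 active = remaining agonist calcium response no higher than 100% minus 3 SD of agonist-only control wells, with starting fluorescence near control levels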;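 also: agonist BAM8-22 given at a near maximal EC90 to ECmax level; peak minus minimum fluorescence divided by baseline after agonist addition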
HEK293 Ca flux = nonspecific calcium signal in parental HEK293, confirmation, counter-screen for MrgX1 antagonist project, parental HEK293 cells, Fluo-4 calcium flux. fluorescence ratio F(max-min)/F0 at 10 µM. shares compounds with MrgX1 antagonist. AID 624111, 2012. Fluo-4 calcium fluorescence, FDSS. 4,000 compounds, 2% hits;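 active = duplicate-averaged calcium fluorescence ratio at least three times the standard deviation of buffer wells, a nonspecific response in parental cells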
HEK293 Ca counter = calcium response in parental HEK293 cells, primary screen, counter-screen for MrgX1 allosteric activator project, cell-based, Fluo-4 calcium flux, duplicate; Fluo-4 fluorescence ratio; stronger effect = higher value; shares compounds with MrgX1 antagonist; fluorescence ratio F(max-min)/F0 at 10 µM; 4,000 compounds, 0.4% hits; AID 624114, 2012;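 active = calcium fluorescence ratio, averaged over duplicates, at least 3 SD of the buffer-well ratio, meaning a nonspecific response in receptor-free cells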;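 also: untransfected parental HEK293 lacking MrgX1 used as counterscreen for MrgX1 allosteric activators; fluorescence change taken during the second addition on a kinetic imager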
HEK293 Ca cntr2 = calcium response in parental HEK293 cells, primary screen, counter-screen for MrgX1 agonist project, cell-based, Fluo-4 calcium flux, duplicate, agonist mode. shares compounds with MrgX1 antagonist. Fluo-4 calcium fluorescence (FDSS); stronger effect = higher value. fluorescence ratio F(max-min)/F0 at 10 µM. 4,000 compounds, 8.7% hits. AID 624115, 2012;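 active = calcium fluorescence ratio at least three times the spread of buffer wells, meaning a non-specific response in parental cells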
Large screens that a line does not name were inactive (follow-up assays come after a bar, where shown). Compounds with a hit are over-represented: about 3.5% of the library has one in this group of screens.

CCOc1ccc2c(c1)C(NC(C)=O)C(=O)N2CCN1CCOCC1 (stereo not drawn)	MrgX1 antagonist -12.1 | MrgX1 ant reconf inactive | HEK293 Ca flux inactive | HEK293 Ca counter inactive | HEK293 Ca cntr2 inactive
CS(=O)(=O)c1ccccc1C(=O)Nc1cccc(-c2nc3ccccc3o2)c1	none
CC1(C)CC(=O)C2=C(C1)OC(N)=C(C#N)C2c1cc2c(cc1[N+](=O)[O-])OCO2 (stereo not drawn)	none
CC(/C=C1\SC(=S)N(NS(=O)(=O)c2ccc(C)cc2)C1=O)=C\c1ccccc1	MrgX1 antagonist -14, RGS4 pot -7.3 | MrgX1 ant reconf inactive | HEK293 Ca flux inactive | HEK293 Ca counter inactive | HEK293 Ca cntr2 47
C=CCc1c(C)nc2c(C(=O)O)cnn2c1C	MrgX1 antagonist -4.6 | MrgX1 ant reconf inactive | HEK293 Ca flux inactive | HEK293 Ca counter inactive | HEK293 Ca cntr2 inactive
O=[N+]([O-])c1ccc(-c2nc3ccc([N+](=O)[O-])cc3[nH]2)cc1	MrgX1 antagonist -10 | MrgX1 ant reconf inactive | HEK293 Ca flux inactive | HEK293 Ca counter inactive | HEK293 Ca cntr2 inactive
Cc1csc(=O)n1CC(=O)OC(C)C(=O)Nc1cccc(Cl)c1 (stereo not drawn)	none
O=C(O)c1ccc(-n2c(=O)c3ccccc3c3ccccc3c2=O)cc1	MrgX1 antagonist -6.34 | MrgX1 ant reconf inactive | HEK293 Ca flux inactive | HEK293 Ca counter inactive | HEK293 Ca cntr2 inactive
COc1ccc(C(=O)Nc2ccccc2[N+](=O)[O-])cc1S(=O)(=O)N1CCOCC1	none
Cc1nn(-c2ccccc2)c(C)c1/C=N/NC(=O)CSc1nc2ccccc2c(=O)n1-c1ccc(Br)cc1	none
Cc1ccc(CNc2nc(-c3cccnc3)nc3ccccc23)cc1	none
N#C/C(=C(/O)c1cccc(F)c1)c1nc2ccccc2s1	none
CCCCOc1ccc(Br)cc1CSC(=N)N	none (no result: MrgX1 PAM, MrgX1 antagonist, MrgX1 ag)
O=C(NN1C(=O)C2C3C=CC(C3)C2C1=O)c1ccncc1 (stereo not drawn)	none
CC1(C)CC(=O)C2=C(C1)OC1=C(C(=O)CC(C)(C)C1)C2(C)C	none
CC(C)c1cc(NCCOCCO)n2c(nc3ccccc32)c1C#N	none
COc1ccc(N2CC(C(=O)Nc3cccc(S(=O)(=O)N4CCCC4)c3)CC2=O)c(OC)c1 (stereo not drawn)	MrgX1 antagonist -9 | MrgX1 ant reconf inactive | HEK293 Ca flux inactive | HEK293 Ca counter inactive | HEK293 Ca cntr2 inactive
Cc1ccccc1-c1nnnn1C1CCS(=O)(=O)C1 (stereo not drawn)	MrgX1 antagonist -6.4 | MrgX1 ant reconf inactive | HEK293 Ca flux inactive | HEK293 Ca counter inactive | HEK293 Ca cntr2 inactive
CCCc1cc(=O)oc2cc(C)cc(OCC(=O)N3CCC(C(=O)O)CC3)c12	none
COc1ccccc1/C=C/c1onc(C)c1S(=O)(=O)N1CCC(C(=O)NC(C)C)CC1	MrgX1 antagonist -5.48 | MrgX1 ant reconf inactive | HEK293 Ca flux inactive | HEK293 Ca counter inactive | HEK293 Ca cntr2 inactive
Cc1cccc(NC(=O)N2C3CCCC2CC(NC(=O)C(C)(C)C)C3)c1 (stereo not drawn)	none
O=S(=O)(NC1c2cccc3cccc(c23)C1N1CCNCC1)c1ccc(Cl)cc1 (stereo not drawn)	MrgX1 antagonist -5.75 | MrgX1 ant reconf 83.6% | HEK293 Ca flux inactive | HEK293 Ca counter inactive | HEK293 Ca cntr2 inactive
COC(=O)CCCC1=CC2=C(c3ccccc3)C(=O)C(C)(OC(=O)C3CCCC3)C(=O)C2=CN1Cc1ccc(OC)cc1 (stereo not drawn)	none
COc1cccc(/C=N/NC(=O)CSc2nnc(C)n2-c2ccccc2)c1OC	none
Cc1cc(C)c(C)c(S(=O)(=O)NCCCN2CCCC2=O)c1C	MrgX1 antagonist -5.4 | MrgX1 ant reconf inactive | HEK293 Ca flux inactive | HEK293 Ca counter inactive | HEK293 Ca cntr2 inactive
Cn1c(=O)c2c(SCC(=O)N3CCCC3)nc(-c3ccccc3)nc2n(C)c1=O	MrgX1 antagonist -6 | MrgX1 ant reconf inactive | HEK293 Ca flux inactive | HEK293 Ca counter inactive | HEK293 Ca cntr2 inactive
O=C(CN1C2CCCC1CC(NC(=O)C1CCCCC1)C2)Nc1ccccc1 (stereo not drawn)	none
Cn1c(O)c(N=NC(=O)Cn2ccc(C(F)(F)F)n2)c2ccccc21	MrgX1 antagonist -6.3 | MrgX1 ant reconf inactive | HEK293 Ca flux inactive | HEK293 Ca counter inactive | HEK293 Ca cntr2 inactive
O=C(Nc1ccccc1N1CCOCC1)c1cc2ccccc2o1	none
COc1ccc(/C=N/n2c(N)nc3ccccc32)cc1OC	MrgX1 antagonist -8.6 (no result: RGS4 pot, RGS4 inh) | MrgX1 ant reconf inactive | HEK293 Ca flux inactive | HEK293 Ca counter inactive | HEK293 Ca cntr2 inactive
Cn1cccc1-c1nc2ccccc2n1Cc1ccccc1	MrgX1 antagonist -4.9 | MrgX1 ant reconf inactive | HEK293 Ca flux inactive | HEK293 Ca counter inactive | HEK293 Ca cntr2 inactive
CCN=C(NCC)SC1CC(=O)N(c2ccccc2)C1=O (stereo not drawn)	MrgX1 antagonist -8.16 | MrgX1 ant reconf inactive | HEK293 Ca flux inactive | HEK293 Ca counter inactive | HEK293 Ca cntr2 inactive
Fc1ccc(C(c2nnnn2Cc2cccs2)N2CCN(C3CCCC3)CC2)cc1 (stereo not drawn)	MrgX1 antagonist -7.1 | MrgX1 ant reconf inactive | HEK293 Ca flux inactive | HEK293 Ca counter inactive | HEK293 Ca cntr2 inactive
O=C(c1ccc2c(c1)OCO2)N1CCN(S(=O)(=O)c2ccc(Cl)cc2)CC1	MrgX1 antagonist -4.5 | MrgX1 ant reconf inactive | HEK293 Ca flux inactive | HEK293 Ca counter inactive | HEK293 Ca cntr2 inactive
Cc1ccc2cc(C(c3nnnn3CC3CCCO3)N3CCc4ccccc4C3)c(=O)[nH]c2c1 (stereo not drawn)	none
COc1cccc(CN2CC(C(=O)NCc3ncc(C)[nH]3)CCC2=O)c1 (stereo not drawn)	none
CC(C)CC(=O)Nc1ccccc1N1CCOCC1	MrgX1 antagonist -4.56 | MrgX1 ant reconf inactive | HEK293 Ca flux inactive | HEK293 Ca counter 48.5 | HEK293 Ca cntr2 inactive
Nc1cc(=O)[nH]c(SCc2cccc3ccccc23)n1	none
COc1ccc(/C=C2\SC(=S)N(CC3CCCO3)C2=O)cc1 (stereo not drawn)	none
COc1cc(/C=C/c2nc3ccccc3s2)cc(OC)c1O	MrgX1 antagonist -5.7 | MrgX1 ant reconf inactive | HEK293 Ca flux inactive | HEK293 Ca counter inactive | HEK293 Ca cntr2 inactive
